Measured values as given in ChEMBL document CHEMBL1921774, “Evaluation of 18F-labeled benzodioxine piperazine-based dopamine D4 receptor ligands: lipophilicity as a determinate of nonspecific binding” (J Med Chem, 2011).
Activity calls are given as the source filed them. The calls are words filed in the database; no cut-off is given here.

How the values were obtained:
[1] = molecular target: T1, D(4) dopamine receptor (Rattus norvegicus) (UniProt P30729); assay: Binding affinity to dopamine D4 receptor in Wistar rat thalamus at 5 nmol/L measured after 30 mins; conditions: tested as the 18F-labelled form
T1 sequence (whole entry): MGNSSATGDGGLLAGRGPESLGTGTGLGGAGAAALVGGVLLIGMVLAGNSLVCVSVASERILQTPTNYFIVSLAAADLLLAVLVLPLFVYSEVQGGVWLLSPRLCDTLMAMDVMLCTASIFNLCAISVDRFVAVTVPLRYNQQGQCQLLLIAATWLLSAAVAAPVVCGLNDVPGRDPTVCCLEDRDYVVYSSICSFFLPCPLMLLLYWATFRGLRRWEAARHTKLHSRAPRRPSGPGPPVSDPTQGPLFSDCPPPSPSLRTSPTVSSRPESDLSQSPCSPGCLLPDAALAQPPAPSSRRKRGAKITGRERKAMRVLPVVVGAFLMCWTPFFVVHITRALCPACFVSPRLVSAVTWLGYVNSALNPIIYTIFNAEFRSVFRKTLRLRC
Outline: (§1)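 Horizontal 20 μm cryostat sections of brains from Wistar rats (4–6 months, 230–250 g) were used. After a 10 min preincubation in 50 mmol/L Tris-HCl pH 7.4 at 22 °C, slices were incubated 30 min with ¹⁸F-radioligand (5 nmol/L, or 10 nmol/L for one tracer). Nonspecific binding was taken with 10 μmol/L spiperone or cold standard; total binding had DMSO alone. Regions were assigned by cresyl violet staining.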

[2] = molecular target: T1, D(4) dopamine receptor (Rattus norvegicus); assay: Binding affinity to dopamine D4 receptor in Wistar rat hippocampus at 5 nmol/L after 30 mins using cresyl violet staining by In vitro autoradiography in presence of 10 uM non-radiolabeled compound; assay type: tissue-based; conditions: tested as the 18F-labelled form; outline: as §1
[3] = molecular target: T1, D(4) dopamine receptor (Rattus norvegicus); assay: Binding affinity to dopamine D4 receptor in Wistar rat cortex at 5 nmol/L measured after 30 mins; conditions: tested as the 18F-labelled form; outline: as §1
[4] = molecular target: D(3) dopamine receptor (Homo sapiens, UniProt P35462); assay: Displacement of [3H]spiperone from human dopamine D3 receptor expressed in CHO cells; assay type: cell-based
Sequence of D(3) dopamine receptor (P35462 whole entry): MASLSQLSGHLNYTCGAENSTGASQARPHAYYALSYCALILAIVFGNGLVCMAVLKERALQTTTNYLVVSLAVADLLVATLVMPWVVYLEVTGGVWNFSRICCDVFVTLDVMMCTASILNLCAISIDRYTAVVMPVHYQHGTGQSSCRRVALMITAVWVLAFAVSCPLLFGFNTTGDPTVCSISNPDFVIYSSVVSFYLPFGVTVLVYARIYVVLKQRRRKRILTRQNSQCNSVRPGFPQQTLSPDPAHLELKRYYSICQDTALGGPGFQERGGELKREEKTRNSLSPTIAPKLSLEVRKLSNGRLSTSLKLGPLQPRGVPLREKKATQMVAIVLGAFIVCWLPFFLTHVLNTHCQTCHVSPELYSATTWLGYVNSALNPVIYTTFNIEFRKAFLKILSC
Outline: (§2)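 Membranes from CHO cells stably expressing each receptor, 2–6 μg protein per tube, competed against [³H]spiperone at 0.2 nM final. Competition curves were analyzed by nonlinear regression to give Ki.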

[5] = molecular target: T2, D(4) dopamine receptor (Mus musculus) (UniProt P51436); assay: Binding affinity to dopamine D4 receptor in NMRI mouse hippocampus at 20 nmol/L after 30 mins using cresyl violet staining by In vitro autoradiography in presence of 10 uM non-radiolabeled compound; assay type: tissue-based; conditions: tested as the 18F-labelled form
T2 sequence (whole entry): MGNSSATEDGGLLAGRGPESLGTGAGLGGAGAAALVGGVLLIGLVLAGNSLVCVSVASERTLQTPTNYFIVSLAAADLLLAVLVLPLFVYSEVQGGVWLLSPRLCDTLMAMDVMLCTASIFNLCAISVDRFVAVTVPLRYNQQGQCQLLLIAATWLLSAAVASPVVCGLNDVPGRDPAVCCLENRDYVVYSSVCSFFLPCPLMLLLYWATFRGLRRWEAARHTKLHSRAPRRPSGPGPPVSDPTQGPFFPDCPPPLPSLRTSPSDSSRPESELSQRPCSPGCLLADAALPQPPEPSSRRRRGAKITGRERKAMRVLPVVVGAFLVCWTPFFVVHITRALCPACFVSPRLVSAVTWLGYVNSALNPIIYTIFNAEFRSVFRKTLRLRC
Outline: (§3)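 Sagittal brain slices from female NMRI mice (2–6 months) were preincubated 10 min in 50 mmol/L Tris-HCl pH 7.4 at 22 °C. They were then incubated 30 min with 20 nmol/L [¹⁸F]-ligand plus 10 μmol/L displacer (spiperone or cold standard), or with DMSO alone for total binding. After the ¹⁸F had decayed, regions were identified by cresyl violet staining.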

[6] = molecular target: T1, D(4) dopamine receptor (Rattus norvegicus); assay: Binding affinity to dopamine D4 receptor in coliculus of Wistar rat at 5 nmol/L after 30 mins using cresyl violet staining by In vitro autoradiography in presence of 10 uM non-radiolabeled compound; outline: as §1
[7] = molecular target: T3, D(4) dopamine receptor (Homo sapiens, UniProt P21917); assay: Displacement of [3H]spiperone from human dopamine D4.4 receptor expressed in CHO cells; assay type: cell-based; outline: as §2
T3 sequence (P21917 whole entry): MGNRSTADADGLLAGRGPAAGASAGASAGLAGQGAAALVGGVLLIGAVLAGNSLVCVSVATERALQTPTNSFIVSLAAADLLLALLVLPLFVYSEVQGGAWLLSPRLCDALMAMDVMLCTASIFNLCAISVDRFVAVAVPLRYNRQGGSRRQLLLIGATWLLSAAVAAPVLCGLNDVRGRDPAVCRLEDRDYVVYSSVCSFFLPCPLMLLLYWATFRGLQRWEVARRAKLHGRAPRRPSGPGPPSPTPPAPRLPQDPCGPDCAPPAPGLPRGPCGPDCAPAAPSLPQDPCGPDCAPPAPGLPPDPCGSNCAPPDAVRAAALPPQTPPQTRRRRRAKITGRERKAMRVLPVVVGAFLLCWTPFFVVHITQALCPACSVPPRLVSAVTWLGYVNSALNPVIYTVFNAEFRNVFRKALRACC

[8] = molecular target: T2, D(4) dopamine receptor (Mus musculus); assay: Binding affinity to dopamine D4 receptor in NMRI mouse cortex at 20 nmol/L after 30 mins using cresyl violet staining by In vitro autoradiography in presence of 10 uM non-radiolabeled compound; conditions: tested as the 18F-labelled form; outline: as §3
[9] = Displacement of [3H]prazosin from adrenergic alpha1 receptor in porcine cortical membranes; assay type: cell membranes, Sus scrofa
Outline: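 Porcine cerebral cortex homogenate, 40 μg/mL protein per tube, with 0.2 nM [³H]prazosin. Protein was measured by Lowry. Competition curves were fitted by nonlinear regression.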

[10] = test system: CHO10001; assay: Neutral antagonist activity at human dopamine D4.2 receptor expressed in CHO10001 cells assessed as inhibition of [3H]thymidine incorporation relative to quinpirole; assay type: functional, cell-based
Outline: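 Growing D4.2-expressing CHO10001 cells were stimulated with test compound and given 0.02 μCi [³H]thymidine per well; incorporation was measured. Data from four dose-response experiments were normalized and pooled to give means per concentration, and compared with the full agonist quinpirole.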

[11] = molecular target: T1, D(4) dopamine receptor (Rattus norvegicus); assay: Binding affinity to dopamine D4 receptor in medial nuclei of cerebellum in Wistar rat at 5 nmol/L after 30 mins using cresyl violet staining by In vitro autoradiography in presence of 10 uM non-radiolabeled compound; assay type: tissue-based; conditions: tested as the 18F-labelled form; outline: as §1
[12] = molecular target: T2, D(4) dopamine receptor (Mus musculus); assay: Binding affinity to dopamine D4 receptor in NMRI mouse coliculus at 20 nmol/L after 30 mins using cresyl violet staining by In vitro autoradiography in presence of 10 uM non-radiolabeled compound; conditions: tested as the 18F-labelled form; outline: as §3
[13] = molecular target: T1, D(4) dopamine receptor (Rattus norvegicus); assay: Binding affinity to dopamine D4 receptor in Wistar rat striatum at 5 nmol/L after 30 mins using cresyl violet staining by In vitro autoradiography in presence of 10 uM non-radiolabeled compound; conditions: tested as the 18F-labelled form; outline: as §1
[14] = molecular target: 5-hydroxytryptamine receptor 2A (Sus scrofa, UniProt P50129); assay: Displacement of [3H]ketanserin from 5-HT2 receptor in porcine cortical membranes; assay type: cell membranes
Sequence of 5-hydroxytryptamine receptor 2A (P50129 whole entry): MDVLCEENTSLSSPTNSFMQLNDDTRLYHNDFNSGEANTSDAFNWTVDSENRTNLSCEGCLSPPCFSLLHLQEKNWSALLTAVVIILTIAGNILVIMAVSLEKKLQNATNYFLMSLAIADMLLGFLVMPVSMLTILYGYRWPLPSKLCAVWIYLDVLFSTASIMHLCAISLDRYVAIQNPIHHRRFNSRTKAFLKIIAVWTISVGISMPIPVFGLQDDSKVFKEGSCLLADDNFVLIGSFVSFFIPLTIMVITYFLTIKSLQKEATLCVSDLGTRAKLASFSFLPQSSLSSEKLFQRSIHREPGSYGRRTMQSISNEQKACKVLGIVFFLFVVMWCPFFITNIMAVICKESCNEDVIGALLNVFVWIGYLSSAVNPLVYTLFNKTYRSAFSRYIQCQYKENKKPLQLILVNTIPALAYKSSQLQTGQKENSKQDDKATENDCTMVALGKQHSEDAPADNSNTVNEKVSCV
Outline: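 Porcine cerebral cortex homogenate, 110 μg/mL protein per tube, with 0.5 nM [³H]ketanserin. Protein was measured by Lowry. Competition curves were fitted by nonlinear regression.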

[15] = molecular target: T2, D(4) dopamine receptor (Mus musculus); assay: Binding affinity to dopamine D4 receptor in NMRI mouse hippocampus dentate gyrus at 20 nmol/L after 30 mins using cresyl violet staining by In vitro autoradiography in presence of 10 uM non-radiolabeled compound; assay type: tissue-based; conditions: tested as the 18F-labelled form; outline: as §3
[16] = molecular target: T1, D(4) dopamine receptor (Rattus norvegicus); assay: Binding affinity to dopamine D4 receptor in coliculus of Wistar rat at 10 nmol/L after 30 mins using cresyl violet staining by In vitro autoradiography in presence of 10 uM non-radiolabeled compound; conditions: tested as the 18F-labelled form; outline: as §1
[17] = molecular target: T4, D(2) dopamine receptor (Homo sapiens, UniProt P14416); assay: Displacement of [3H]spiperone from human dopamine D2long receptor expressed in CHO cells; assay type: cell-based; outline: as §2
T4 sequence (P14416 whole entry): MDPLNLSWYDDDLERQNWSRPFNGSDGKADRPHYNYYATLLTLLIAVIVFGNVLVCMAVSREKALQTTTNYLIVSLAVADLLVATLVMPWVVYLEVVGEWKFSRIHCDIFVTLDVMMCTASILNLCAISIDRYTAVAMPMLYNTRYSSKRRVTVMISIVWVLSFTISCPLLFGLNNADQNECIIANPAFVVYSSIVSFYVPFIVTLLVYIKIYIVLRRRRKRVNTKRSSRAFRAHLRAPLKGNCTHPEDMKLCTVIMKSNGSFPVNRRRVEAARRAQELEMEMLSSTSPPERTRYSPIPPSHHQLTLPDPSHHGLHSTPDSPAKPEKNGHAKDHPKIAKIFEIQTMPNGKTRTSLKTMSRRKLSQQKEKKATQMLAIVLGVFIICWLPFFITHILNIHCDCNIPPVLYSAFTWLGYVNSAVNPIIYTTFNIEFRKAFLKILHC

[18] = Displacement of [3H]WAY100635 from 5-HT1A receptor in porcine cortical membranes
[19] = molecular target: T1, D(4) dopamine receptor (Rattus norvegicus); assay: Binding affinity to dopamine D4 receptor in Wistar rat frontal cortex at 5 nmol/L after 30 mins using cresyl violet staining by In vitro autoradiography in presence of 10 uM non-radiolabeled compound; assay type: tissue-based; conditions: tested as the 18F-labelled form; outline: as §1
[20] = molecular target: T4, D(2) dopamine receptor; assay: Displacement of [3H]spiperone from human dopamine D2short receptor expressed in CHO cells; assay type: cell-based; outline: as §2
[21] = molecular target: D(1A) dopamine receptor (Sus scrofa, UniProt P50130); assay: Displacement of [3H]SCH23390 from dopamine D1 receptor in porcine striatal membranes
Sequence of D(1A) dopamine receptor (P50130 whole entry): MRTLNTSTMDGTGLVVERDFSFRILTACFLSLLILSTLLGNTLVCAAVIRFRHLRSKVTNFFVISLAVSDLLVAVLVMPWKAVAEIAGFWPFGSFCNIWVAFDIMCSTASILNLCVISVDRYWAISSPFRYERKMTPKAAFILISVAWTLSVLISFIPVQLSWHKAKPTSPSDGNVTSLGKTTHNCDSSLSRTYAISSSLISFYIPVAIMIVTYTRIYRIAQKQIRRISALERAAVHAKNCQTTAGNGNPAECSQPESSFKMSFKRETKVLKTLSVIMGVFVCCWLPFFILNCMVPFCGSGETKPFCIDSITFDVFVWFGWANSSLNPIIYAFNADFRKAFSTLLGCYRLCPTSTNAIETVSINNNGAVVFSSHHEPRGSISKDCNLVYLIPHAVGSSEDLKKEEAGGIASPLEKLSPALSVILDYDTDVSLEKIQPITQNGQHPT

[22] = molecular target: T2, D(4) dopamine receptor (Mus musculus); assay: Binding affinity to dopamine D4 receptor in NMRI mouse hippocampus cornu ammonis 3 at 20 nmol/L after 30 mins using cresyl violet staining by In vitro autoradiography in presence of 10 uM non-radiolabeled compound; assay type: tissue-based; conditions: tested as the 18F-labelled form; outline: as §3
[23] = Lipophilicity, log P of the compound at pH 7.4 by HPLC method; conditions: buffer
[24] = molecular target: T1, D(4) dopamine receptor (Rattus norvegicus); assay: Binding affinity to dopamine D4 receptor in medial nuclei of cerebellum in Wistar rat at 10 nmol/L after 30 mins using cresyl violet staining by In vitro autoradiography in presence of 10 uM non-radiolabeled compound; assay type: tissue-based; conditions: tested as the 18F-labelled form; outline: as §1
[25] = organism: Homo sapiens; assay: Selectivity ratio of Ki for human dopamine D2long receptor to Ki for human dopamine D4.4 receptor
[26] = organism: Homo sapiens; assay: Selectivity ratio of Ki for human dopamine D2short receptor to Ki for human dopamine D4.4 receptor
[27] = molecular target: T1, D(4) dopamine receptor (Rattus norvegicus); assay: Binding affinity to dopamine D4 receptor in Wistar rat brain slices assessed as nonspecific binding at 10 nmol/L measured after 30 mins by In vitro autoradiography presence of nonradioactive ligand; conditions: tested as the 18F-labelled form; outline: as §1
[28] = organism: Homo sapiens; assay: Selectivity ratio of Ki for human dopamine D3 receptor to Ki for human dopamine D4.4 receptor
[29] = Octanol-buffer partition coefficient, log P of the compound at pH 7.4 by shake flask method

Compound | Ki [4] [µM] | Ki [7] [µM] | Ki [9] [µM] | Activity [10] | Ki [14] [µM] | Activity [16] | Ki [17] [µM] | Ki [18] [µM] | Ki [20] [µM] | Ki [21] [µM] | logP [23] | Ratio Ki [25] | Ratio Ki [26] | Ratio Ki [28] | logD [29] | also measured
Fc1ccc(CN2CCN(c3ccc4c(c3)OCCO4)CC2)cn1 | 17 | 0.015 | 11 | Active | 5.8 | Active | 29 | 21 | 45 | 35 | – | – | – | – | – | Activity [1]: Active; Activity [2]: inactive; Activity [3]: Active; Activity [5]: Active; Activity ([6]; 10 nmol/L, tested as the 18F-labelled form, in the assay text read “10 nmol/L” for “5 nmol/L”): Active; Activity [8]: Active; Activity [11]: Active; Activity [12]: Active; Activity [13]: Active; Activity [15]: Active; Activity [19]: inactive; Activity [22]: Active
Oc1cc(CN2CCN(c3ccc4c(c3)OCCO4)CC2)ccc1F | 4.2 | 0.0073 | 3 | Active | 2.3 | Active | 9 | 6.2 | 6.1 | 15 | 1.7 | 1300 | 830 | 590 | 1.78 | Activity ([6]; 10 nmol/L, in the assay text read “10 nmol/L” for “5 nmol/L”, tested as the 18F-labelled form): Active; Activity [24]: Active; Activity [27]: 33%
Fc1ccc(CN2CCN(c3ccc4c(c3)OCCO4)CC2)cc1 | 3.9 | 0.0011 | 4 | Active | 7 | – | 7.6 | 5.2 | 5.7 | 19 | 2.71 | 6700 | 5000 | 3600 | – | –
COc1cc(CN2CCN(c3ccc4c(c3)OCCO4)CC2)ccc1F | 5.9 | 0.0042 | 3.3 | Active | 4.2 | – | 17 | 5.6 | 16 | 23 | 2.44 | 4000 | 3800 | 1400 | 2.33 | –
